Compounds with a hit are over-represented: about 3.5% of the library has one in this group of screens.
RGS4 pot: potentiators or activators of RGS4 | B-score at 10 µM | HEK293 M3R/inducible RGS4, carbachol calcium flux Fluo4; hits give low values | hit rate 0.92% among 310,000;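 active = B-score of the integrated calcium signal more than 4 SD below the library mean, with starting fluorescence not abnormally high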;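 note: negative B-score means reduced calcium response which marks RGS4 activation or potentiation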
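Also added: carbachol at ECmax as muscarinic agonist stimulus; Assay system: HEK293 cells with stable M3R and inducible RGS4; Timing: overnight RGS4 induction, 30 min dye load 37 °C, 20 min compound RT; Measured by: Fluo4-AM (2 µM) calcium-flux fluorescence, kinetic read.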
MrgX1 PAM: allosterically activates human MrgX1 receptor signaling; MrgX1-HEK293, Fluo-4 calcium flux, FDSS; hits give high values; B-score at 10 µM; hit rate 0.63% among 310,000;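 active = plate-corrected calcium response at least 3 library SD above typical, normal starting fluorescence, not activating the receptor alone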;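 note: compound read alongside a low EC10 to EC30 dose of BAM8-22 agonist; peak minus trough fluorescence over baseline measured at the second addition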
Target sequence (Q96LB2 whole entry, looked up): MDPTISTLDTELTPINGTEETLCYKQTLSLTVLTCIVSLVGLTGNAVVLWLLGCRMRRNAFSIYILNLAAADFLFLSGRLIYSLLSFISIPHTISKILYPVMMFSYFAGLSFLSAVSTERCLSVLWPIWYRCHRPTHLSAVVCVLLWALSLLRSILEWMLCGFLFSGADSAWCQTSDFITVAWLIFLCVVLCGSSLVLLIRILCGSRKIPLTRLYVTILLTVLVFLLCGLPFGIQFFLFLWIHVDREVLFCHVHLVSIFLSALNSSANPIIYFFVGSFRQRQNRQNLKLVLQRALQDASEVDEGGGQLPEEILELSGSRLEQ
RGS4 block: human RGS4 inhibition | P49798 | HEK293 M3R/RGS4 inducible, Fluo-4 calcium flux; hits give high values; triggered by carbachol at its EC20 | B-score at 10 µM | hit rate 0.45% among 310,000 | AID 463165;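 active = B-score, a plate-corrected calcium signal, over three deviations above library mean, with baseline fluorescence within five deviations of library mean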;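 note: RGS4 expression induced by doxycycline in cells with stable M3 receptor; B-score is computed from the integrated fluorescence ratio over baseline after carbachol; higher B-score means a larger calcium signal and so more RGS4 inhibition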
Target sequence (P49798 whole entry, looked up): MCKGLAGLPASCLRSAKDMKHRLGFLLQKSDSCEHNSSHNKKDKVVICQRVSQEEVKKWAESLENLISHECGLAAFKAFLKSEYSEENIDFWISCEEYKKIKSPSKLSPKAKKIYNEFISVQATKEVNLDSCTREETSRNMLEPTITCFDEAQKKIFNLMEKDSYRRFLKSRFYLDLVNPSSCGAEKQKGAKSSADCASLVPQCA
MrgX1 antagonist: antagonists of human MrgX1 receptor. MRGX1-HEK293 calcium flux, Fluo-4, BAM8-22 antagonism; hits give low values. B-score at 10 µM. hit rate 1.3% among 310,000. Q96LB2;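 active = calcium-response B-score plate-corrected more than 3 library SD below zero, starting fluorescence within 5 deviations, no agonist response on first addition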;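 note: peak minus trough fluorescence over baseline after final BAM8-22 challenge near maximal dose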
MrgX1 ag: activates human MrgX1 receptor signaling | hit rate 0.44% among 310,000 | MrgX1-HEK293 cells, Fluo-4 calcium fluorescence, agonist mode; hits give high values | B-score at 10 µM | Q96LB2;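 active = calcium response B-score plate-corrected fluorescence ratio at least 3 library SD, with starting fluorescence B-score inside 5 SD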
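Material: HEK293 cells stably expressing human MrgX1 receptor | Quantity: 15,000 cells per well | Times: Cells plated overnight, dye loaded 0.5 h 37 °C, 0.5 h room temperature | Measured by: Kinetic Fluo-4 NW fluorescence of intracellular calcium | Control set: Positive and negative controls per plate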
MrgX1 allo conf: human MrgX1 positive allosteric modulation, re-confirmation | AID 602413 | activation (ratio percentage), % at 10 µM | MrgX1-HEK293, Fluo-4 calcium fluorescence, FDSS | shares compounds with MrgX1 PAM | hit rate 13% among 1,200;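 active = ratio at least 3 SD above the weak peptide control, stable starting fluorescence, no direct agonism earlier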;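 note: compound followed by low BAM8-22 agonist challenge near EC20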
MrgX1 antag conf: confirmation of human MrgX1 receptor antagonists; shares compounds with MrgX1 antagonist; MrgX1-HEK293, BAM8-22 calcium flux, Fluo-4; hits give low values; remaining BAM8-22 calcium response % of control (hits give low values), % at 10 µM; hit rate 19% among 2,300; AID 602420;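 active = remaining agonist calcium response no higher than 100% minus 3 SD of agonist-only control wells, with starting fluorescence near control levels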;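 note: agonist BAM8-22 given at a near maximal EC90 to ECmax level; peak minus minimum fluorescence divided by baseline after agonist addition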
HEK293 Ca flux: counter-screen for MrgX1 antagonists: effect in parental HEK293 cells. shares compounds with MrgX1 antagonist. Fluo-4 calcium fluorescence, FDSS. fluorescence ratio F(max-min)/F0 at 10 µM. hit rate 2% among 4,000;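 active = duplicate-averaged calcium fluorescence ratio at least three times the standard deviation of buffer wells, a nonspecific response in parental cells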
HEK293 Ca counter: counter-screen for MrgX1 allosteric activators: effect in parental HEK293 cells | parental HEK293 calcium flux, Fluo-4 fluorescence ratio; hits give high values | hit rate 0.4% among 4,000 | fluorescence ratio F(max-min)/F0 at 10 µM | AID 624114 | shares compounds with MrgX1 antagonist;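 active = calcium fluorescence ratio, averaged over duplicates, at least 3 SD of the buffer-well ratio, meaning a nonspecific response in receptor-free cells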;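 note: untransfected parental HEK293 lacking MrgX1 used as counterscreen for MrgX1 allosteric activators; fluorescence change taken during the second addition on a kinetic imager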
HEK293 Ca cntr2: counter-screen for MrgX1 activators: effect in parental HEK293 cells; shares compounds with MrgX1 antagonist; Fluo-4 calcium fluorescence (FDSS); hits give high values; fluorescence ratio F(max-min)/F0 at 10 µM; hit rate 8.7% among 4,000; AID 624115;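 active = calcium fluorescence ratio at least three times the spread of buffer wells, meaning a non-specific response in parental cells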
Active calls of the source: *; i = inactive; . = no result given.

SMILES	RGS4 pot	MrgX1 PAM	RGS4 block	MrgX1 antagonist	MrgX1 ag	MrgX1 allo conf	HEK293 Ca flux	HEK293 Ca counter	HEK293 Ca cntr2	others
O=C(CSc1nnnn1-c1cccc(Cl)c1)Nc1ccc2c(c1)CCC2	i	i	i	i	i	.	.	.	.
O=C(Cc1ccc2ccccc2c1)Nc1ccccc1Br	i	i	i	i	i	.	.	.	.
COc1ccc(NC(=O)c2ccccc2NS(C)(=O)=O)cc1OC	i	i	i	i	i	.	.	.	.
O=C(NC(Cc1ccccc1)C(=O)O)NC12CC3CC(CC(C3)C1)C2 (stereo not given)	i	i	i	i	i	.	.	.	.
O=C(c1ccc(Cl)c(S(=O)(=O)N2CCCC2)c1)N1CCN(c2ccccc2)CC1	i	i	i	i	i	.	.	.	.
COc1cccc(/C=N/NC(=O)C(=O)N2CCCC2)c1O	i	i	i	i	i	.	.	.	.
O=C(Cn1cc2c(n1)CCCCC2)Nc1ccccc1Cl	i	7.97*	i	i	i	i	i	i	i
COc1ccccc1NC(=O)c1ccccc1NS(C)(=O)=O	i	11*	i	i	i	i	i	i	i
CCN(CC)C(=O)Oc1ccc2ccccc2c1Cl	i	i	i	i	i	.	.	.	.
Cc1nn(C)cc1S(=O)(=O)NCc1ccccc1Cl	i	i	i	i	i	.	.	.	.
CCOc1ccccc1NC(=O)c1ccccc1NS(C)(=O)=O	i	23*	i	i	i	79%*	i	i	i
CC(=O)c1ccc(NC(=O)CCn2c(=S)oc3ccccc32)cc1	i	i	i	i	i	.	.	.	.
Cc1cccc(NC(=O)CSc2nc3ccccc3o2)c1	i	i	i	i	i	.	.	.	.
CN(c1ccc(C(=O)Nc2ccc(Cl)cn2)cc1)S(=O)(=O)c1ccccc1	i	9.73*	i	i	i	i	i	i	i
CC1CCCCC1Nc1nc2ccc(Cl)cc2n2cnnc12 (stereo not given)	i	9.19*	i	i	i	i	i	i	i
Cc1cccc(C)c1NC1=NC(=S)N(c2ccc(C(=O)O)cc2)C12CCCCC2	i	7.24*	i	i	i	i	i	i	i
COc1ccccc1NC(=O)c1cc2cc(Br)ccc2cc1O	i	8.4*	i	i	i	16%*	i	i	i
COC(=O)C(NC(C)=O)(Nc1nc2c(C)cc(C)cc2s1)C(F)(F)F (stereo not given)	i	17.1*	i	i	i	i	i	i	i
CC1CC(C)CN(C2CCCCC2NS(=O)(=O)c2ccc(Cl)cc2)C1 (stereo not given)	i	8.24*	i	i	i	i	i	i	i
CCN(c1ccccc1)S(=O)(=O)c1ccc(N)c(OC)c1	i	6.63*	i	i	i	i	i	i	i
COCc1nnc(NC(=O)C2CC(=O)N(C3CCCC3)C2)s1 (stereo not given)	i	i	i	i	i	.	.	.	.
Cc1ccc(NC(=O)c2ccccc2O)cc1	i	11*	i	i	i	i	i	i	i
COc1ccc(-c2cc(C(=O)Nc3c(F)cc(F)cc3Br)no2)cc1	i	8.93*	i	i	i	i	i	i	i
CCOC(=O)C1=C(C)NC(=O)CC1c1cc(OC)c(OC)cc1Br (stereo not given)	i	14.7*	i	i	i	i	i	i	i
O=C(c1ccccc1)N1CCN(Cc2ccccc2)CC1	i	i	i	i	i	.	.	.	.
SMILES	RGS4 pot	MrgX1 PAM	RGS4 block	MrgX1 antagonist	MrgX1 ag	MrgX1 allo conf	HEK293 Ca flux	HEK293 Ca counter	HEK293 Ca cntr2	others
CC(C(=O)NCc1ccco1)n1ccc2cc(S(=O)(=O)N3CCCCC3)ccc21 (stereo not given)	i	i	i	i	i	.	.	.	.
Cn1c(=NC(=O)C2CC2)sc2cccc(F)c21	i	11.3*	i	i	i	i	i	i	i
C=C[C@@]1(C)CC(=O)[C@]2(O)[C@@]3(C)[C@@H](O)CCC(C)(C)[C@@H]3[C@H](OC(C)=O)[C@H](O)[C@@]2(C)O1	i	7.72*	i	i	i	i	i	i	i
CCc1cccc(NC(=O)c2ccc(NS(=O)(=O)c3c(C)noc3C)cc2)c1	i	15*	i	i	i	15%*	i	i	i
NC1=NC[C@H](Cc2ccc(O)cc2)N1CCc1cccc2ccccc12	i	9.64*	i	-11.7*	i	i	i	i	i	MrgX1 antag conf=i
Cc1ccccc1C(=O)Nc1ccnn1C1CCN(C(C)Cc2ccccc2F)CC1 (stereo not given)	i	i	i	i	i	.	.	.	.
COc1ccccc1CN1C(=O)c2ccccc2C1C(=O)NC1CCC(C)CC1 (stereo not given)	i	9.8*	i	i	i	i	i	i	i
COC(=O)CN1C(=O)C2(C(C#N)=C(N)Oc3c2c(C)nn3-c2ccccc2)c2ccccc21 (stereo not given)	i	7.41*	i	i	i	i	i	i	i
Cc1ccc(S(=O)(=O)N(C)C)cc1NC(=O)COC(=O)c1ccc2c(=O)n3c(nc2c1)CCC3	i	i	i	i	i	.	.	.	.
CCc1nn2c(N)c(/C=C3\C=Nc4ccccc43)c(=O)nc2s1	i	6.85*	i	i	i	11.7%*	i	i	i
O=C(NC1CCCC1)c1ccc2c(c1)N(Cc1ccc(F)cc1)CCS2	i	i	i	i	i	.	.	.	.
